Test results as given in ChEMBL document CHEMBL3421608, “Discovery and optimization of a novel series of Dyrk1B kinase inhibitors to explore a MEK resistance hypothesis” (J Med Chem, 2015).
pIC50: −log10 of the molar value. Active and inactive are the calls of the source. No cut-off for these calls is given here.

Columns and labels:
[1] = Intrinsic clearance in Wistar Han rat hepatocytes assessed per 10^6 cells; assay type: ADME, cell-based, Hepatocyte; conditions: read-out: CLH
Procedure, shortened: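 Intrinsic clearance in Wistar Han rat hepatocytes, expressed as μL/min/1 × 10⁶ cells.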

[2] = biological target: Cyclin-dependent kinase 2 (Homo sapiens, UniProt P24941); experiment: Inhibition of human recombinant full length C-terminal His6-tagged CDK2 expressed in baculovirus infected Sf21 insect cells using fluorescence substrate after 60 mins by caliper off-chip incubation mobility shift assay
[3] = biological target: T1, Dual specificity tyrosine-phosphorylation-regulated kinase 1B (Homo sapiens, UniProt Q9Y463); experiment: Inhibition of recombinant Dyrk1B (unknown origin) using FITC-Asp-His-Thr-Gly-Phe-Leu-Thr-Glu-Tyr-Val-Ala-Thr-Arg-NH2 as substrate after 60 mins
[4] = Clearance in Wistar Han rat plasma at 2 umol/kg; assay type: ADME, cell-free
[5] = biological target: Insulin-like growth factor 1 receptor (Homo sapiens, UniProt P08069); experiment: Inhibition of human recombinant N-terminal His6-tagged IGF-1R using fluorescence substrate after 80 mins by caliper off-chip incubation mobility shift assay
[6] = biological target: T1, Dual specificity tyrosine-phosphorylation-regulated kinase 1B; experiment: Inhibition of human full length C-terminal c-Myc tagged Dyrk1B phosphorylation overexpressed in monkey COS1 cells after 5 hrs by ELISA; assay type: cell-based, COS-1
[7] = Oral bioavailability in Wistar Han rat at 3 umol/kg; assay type: ADME, organism-based; conditions: in vivo
A-375 = experiment: Cytotoxicity against human A375 cells at 1.33 uM after 72 hrs by calcein green AM/propidium iodide staining-based assay in presence of AZD6244 relative to control; assay type: functional, cell-based
Procedure, shortened: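 A375 melanoma cells treated with AZD6244 with or without Dyrk1B inhibitor at 1.33 μM for 72 h. Viability by calcein green AM and propidium iodide staining; percentage of dead cells is mean and SEM of at least two separate experiments.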

[8] = biological target: T2, Dual specificity tyrosine-phosphorylation-regulated kinase 2 (Homo sapiens) (UniProt Q92630); experiment: Inhibition of Dyrk2 (unknown origin) at 1 uM
T2 sequence (whole entry): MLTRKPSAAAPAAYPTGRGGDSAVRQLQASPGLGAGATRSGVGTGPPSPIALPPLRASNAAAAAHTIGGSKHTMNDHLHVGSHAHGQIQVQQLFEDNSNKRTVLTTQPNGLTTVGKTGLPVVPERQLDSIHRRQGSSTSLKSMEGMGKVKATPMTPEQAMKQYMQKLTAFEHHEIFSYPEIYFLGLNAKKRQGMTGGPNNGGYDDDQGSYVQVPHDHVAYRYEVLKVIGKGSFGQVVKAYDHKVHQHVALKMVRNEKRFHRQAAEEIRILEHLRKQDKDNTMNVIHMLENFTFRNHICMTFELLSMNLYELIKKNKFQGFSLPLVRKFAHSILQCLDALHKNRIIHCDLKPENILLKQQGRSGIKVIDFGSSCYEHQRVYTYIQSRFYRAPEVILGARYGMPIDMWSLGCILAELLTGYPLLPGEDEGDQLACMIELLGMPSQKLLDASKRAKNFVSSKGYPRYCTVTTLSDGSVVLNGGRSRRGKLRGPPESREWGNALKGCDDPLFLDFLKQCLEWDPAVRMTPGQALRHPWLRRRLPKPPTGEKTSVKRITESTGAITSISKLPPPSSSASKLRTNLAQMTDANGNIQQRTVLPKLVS
Procedure, shortened: (§1)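 Kinase panel of 124 kinases; single test concentration of 1 μM.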

[9] = biological target: T3, Dual specificity tyrosine-phosphorylation-regulated kinase 3 (Homo sapiens) (UniProt O43781); experiment: Inhibition of Dyrk3 (unknown origin) at 1 uM; procedure, shortened: as §1
T3 sequence (whole entry): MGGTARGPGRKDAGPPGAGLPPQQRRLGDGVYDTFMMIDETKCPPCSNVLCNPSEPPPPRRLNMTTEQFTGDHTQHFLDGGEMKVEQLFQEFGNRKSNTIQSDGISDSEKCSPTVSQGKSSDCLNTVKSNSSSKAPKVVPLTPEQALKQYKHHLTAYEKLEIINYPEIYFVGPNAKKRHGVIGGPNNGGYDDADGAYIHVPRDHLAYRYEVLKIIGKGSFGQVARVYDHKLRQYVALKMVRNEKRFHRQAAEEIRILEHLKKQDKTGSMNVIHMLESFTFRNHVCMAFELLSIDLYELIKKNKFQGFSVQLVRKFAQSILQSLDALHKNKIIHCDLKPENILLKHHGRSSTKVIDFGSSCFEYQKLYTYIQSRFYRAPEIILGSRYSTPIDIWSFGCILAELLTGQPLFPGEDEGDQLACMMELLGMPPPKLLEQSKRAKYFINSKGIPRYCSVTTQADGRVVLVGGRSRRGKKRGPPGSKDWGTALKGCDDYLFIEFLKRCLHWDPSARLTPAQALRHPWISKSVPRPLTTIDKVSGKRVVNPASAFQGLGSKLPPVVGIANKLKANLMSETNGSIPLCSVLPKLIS

[10] = biological target: Dual specificity tyrosine-phosphorylation-regulated kinase 1A (Homo sapiens) (UniProt Q13627); experiment: Inhibition of Dyrk1A (unknown origin) at 1 uM; procedure, shortened: as §1

T1 sequence (Q9Y463 whole entry): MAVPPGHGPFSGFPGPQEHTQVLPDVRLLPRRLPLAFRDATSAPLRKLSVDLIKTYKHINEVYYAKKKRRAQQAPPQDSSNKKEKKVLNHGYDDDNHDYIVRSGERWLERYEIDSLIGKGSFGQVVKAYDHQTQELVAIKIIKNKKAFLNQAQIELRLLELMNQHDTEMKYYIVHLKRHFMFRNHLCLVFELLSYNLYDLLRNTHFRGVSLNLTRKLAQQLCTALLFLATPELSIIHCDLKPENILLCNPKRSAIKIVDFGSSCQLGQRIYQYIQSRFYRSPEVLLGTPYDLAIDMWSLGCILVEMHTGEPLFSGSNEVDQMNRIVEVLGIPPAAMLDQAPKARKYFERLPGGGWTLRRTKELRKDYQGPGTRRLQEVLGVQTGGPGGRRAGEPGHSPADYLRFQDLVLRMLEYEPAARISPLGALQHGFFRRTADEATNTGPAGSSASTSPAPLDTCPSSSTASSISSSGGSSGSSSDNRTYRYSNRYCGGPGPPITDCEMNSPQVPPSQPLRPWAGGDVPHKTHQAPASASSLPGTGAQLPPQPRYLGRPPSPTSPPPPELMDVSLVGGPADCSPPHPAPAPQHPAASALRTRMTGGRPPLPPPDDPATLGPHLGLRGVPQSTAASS
Sequence of Insulin-like growth factor 1 receptor (P08069 31-736 limits assumed): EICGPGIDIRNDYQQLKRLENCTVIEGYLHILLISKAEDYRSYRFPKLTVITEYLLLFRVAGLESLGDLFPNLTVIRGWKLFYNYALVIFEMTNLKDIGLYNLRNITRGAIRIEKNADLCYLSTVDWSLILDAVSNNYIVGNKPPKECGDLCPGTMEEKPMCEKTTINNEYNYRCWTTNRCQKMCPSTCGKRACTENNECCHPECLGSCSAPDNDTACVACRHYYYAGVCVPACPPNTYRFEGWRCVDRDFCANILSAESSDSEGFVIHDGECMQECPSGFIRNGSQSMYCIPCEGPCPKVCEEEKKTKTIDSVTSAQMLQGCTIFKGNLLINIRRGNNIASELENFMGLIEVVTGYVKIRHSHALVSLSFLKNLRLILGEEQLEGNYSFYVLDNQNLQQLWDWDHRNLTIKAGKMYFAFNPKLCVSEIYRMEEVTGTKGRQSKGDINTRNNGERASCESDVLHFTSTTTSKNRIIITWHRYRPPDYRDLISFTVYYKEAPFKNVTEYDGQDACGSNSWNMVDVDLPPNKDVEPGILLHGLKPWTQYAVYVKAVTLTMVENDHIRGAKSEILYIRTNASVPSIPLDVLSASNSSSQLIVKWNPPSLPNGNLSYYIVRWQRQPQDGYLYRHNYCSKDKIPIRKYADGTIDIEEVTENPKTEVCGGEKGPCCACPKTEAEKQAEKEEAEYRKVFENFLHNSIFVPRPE
Sequence of Insulin-like growth factor 1 receptor (P08069 741-1367 limits assumed): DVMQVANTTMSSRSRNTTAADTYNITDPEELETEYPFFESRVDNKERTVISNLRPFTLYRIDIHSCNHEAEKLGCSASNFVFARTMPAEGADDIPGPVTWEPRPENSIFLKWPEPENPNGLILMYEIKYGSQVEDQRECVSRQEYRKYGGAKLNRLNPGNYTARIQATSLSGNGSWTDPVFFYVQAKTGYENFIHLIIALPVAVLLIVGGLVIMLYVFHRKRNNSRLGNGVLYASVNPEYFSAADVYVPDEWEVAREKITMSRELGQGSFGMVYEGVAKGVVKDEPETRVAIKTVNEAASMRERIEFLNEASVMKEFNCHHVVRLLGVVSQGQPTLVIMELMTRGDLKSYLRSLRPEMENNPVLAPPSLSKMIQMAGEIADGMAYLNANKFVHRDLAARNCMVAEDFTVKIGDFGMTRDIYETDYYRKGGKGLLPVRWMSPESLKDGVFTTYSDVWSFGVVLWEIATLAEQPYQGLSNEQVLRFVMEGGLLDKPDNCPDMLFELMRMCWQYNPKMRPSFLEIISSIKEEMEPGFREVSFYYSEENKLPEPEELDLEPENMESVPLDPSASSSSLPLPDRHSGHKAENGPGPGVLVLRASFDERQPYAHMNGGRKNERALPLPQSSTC

Structure (SMILES) | hepatocyte CLint [1] | pIC50 [2] | pIC50 [3] | clearance [4] | pIC50 [5] | pIC50 [6] | bioavailability [7] | Activity (A-375) | inhibition [8] | inhibition [9] | inhibition [10]
COc1cc(N2CCN(C(C)=O)CC2)ccc1Nc1nccc(-c2c[nH]c3cnccc23)n1 | < 1 µL/min/1e6 cells | 5.70 | 8.05 | 137 mL/min/kg | 6.02 |  |  |  |  |  | 
COc1cc(N2CCN(C)CC2)ccc1Nc1nccc(-c2c[nH]c3cnc(C)cc23)n1 | 6 µL/min/1e6 cells | 4.98 | 8.40 |  | 7.14 |  |  |  |  |  | 
Cc1nccc2c(-c3ccnc(-c4ccc(S(C)(=O)=O)cc4)n3)c[nH]c12 | 9 µL/min/1e6 cells | < 4.00 | 7.85 | 24 mL/min/kg | < 4.54 | 5.67 | 4% |  |  |  | 
Cc1nccc(-c2cn(Cc3ccccc3)c3cnccc23)n1 |  | 4.25 | 8.15 |  | < 4.00 | 6.71 |  | inactive |  |  | 
O=C(NC1CCCC1)c1ccc(-c2nccc(-c3c[nH]c4cnccc34)n2)cc1 | 32 µL/min/1e6 cells | 4.34 | 7.01 |  | 4.17 |  |  |  |  |  | 
CN1CCN(c2ccc(Nc3cc(-c4c[nH]c5cnccc45)ncn3)cc2)CC1 | 13 µL/min/1e6 cells | 6.24 | 8.70 | 179 mL/min/kg | < 4.00 | 6.34 |  |  |  |  | 
COc1cc(N2CCN(C)CC2)ccc1Nc1cc(-c2c[nH]c3cnccc23)ncn1 | 11 µL/min/1e6 cells | 4.91 | 9.00 | 375 mL/min/kg | 4.47 | 6.55 |  |  |  |  | 
COc1cc(N2CCN(C)CC2)ccc1Nc1nccc(-c2c[nH]c3cnccc23)n1 | 21 µL/min/1e6 cells | 5.74 | 8.40 |  | 5.83 | 7.07 |  |  | 92% | 83% | 90%
C(=C\c1nccc(-c2c[nH]c3cnccc23)n1)/c1ccccc1 |  | 5.29 | 8.15 |  | 4.33 | 6.72 |  | inactive |  |  | 
COc1cc(N2CCN(C)CC2)ccc1Nc1nccc(-c2c[nH]c3c(C)nccc23)n1 | < 5 µL/min/1e6 cells | 4.76 | 8.30 | 38 mL/min/kg | 7.29 | 7.08 | 0% |  |  |  | 
